Screening results from PubChem.
TRPC4 potent – allosteric potentiators of mouse TRPC4 channel; Q9QUQ5; HEK293 TRPC4beta/mu-opioid, DAMGO EC20, Fluo-4 Ca2+ flux; stronger effect = higher value; B-score at 10 µM; hit rate 0.42% among 310,000;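 active means B-score of calcium response area above 5 SD of library B-scores, with initial fluorescence ratio within 5 SD of library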
TRPC4 act – activators of mouse TRPC4 channel | B-score at 10 µM | Q9QUQ5 | hit rate 0.49% among 310,000 | HEK293 TRPC4beta/mu-opioid, Fluo4 calcium fluorescence; stronger effect = higher value | AID 2237;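 active means B-score above 5 SD of library B-scores, and initial fluorescence ratio not above library mean plus 5 SD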;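 further: positive B-score marks a calcium rise read as TRPC4 activation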
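system = HEK293 cells stably co-expressing mouse TRPC4beta and mu-opioid receptor | schedule = Fluo4 dye loading 45 min at room temperature, 110 s recording | measure = B-scored integrated calcium fluorescence ratio | signal = Fluo4 calcium-sensitive dye fluorescence, kinetic, 1 Hz baseline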
TRPC4 inh – TRPC4 (mouse) channel inhibition | HEK293 TRPC4beta/mu-opioid, DAMGO-evoked Fluo4 calcium flux; stronger effect = lower value | Q9QUQ5 | hit rate 0.39% among 300,000 | B-score at 10 µM | AID 2247;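 active means B-score over 3 SD under the library average, no early fluorescence shift, positive overall ratio signal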
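System: stable TRPC4beta/mu-opioid receptor HEK293 cells; Dosing: single-point compound dosing; Measured by: Fluo4 Ca2+ flux fluorescence; Read-out basis: per-well B score of integrated baseline-normalized Fluo4 ratio.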
Kir21 block – blocks the mouse Kir2.1 inward-rectifier potassium channel; P35561; HEK293-Kir2.1, FluxOR thallium flux fluorescence; stronger effect = lower value; B-score at 10 µM; hit rate 0.85% among 310,000; AID 1672;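 active means fluorescence ratio B-score at or below minus 3 SD of library scores, with starting-brightness B-score within 2 SD, cut at about -4.2 in these data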;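 further: channel flux triggered by added potassium and thallium sulfate stimulus; B-score of peak minus minimum fluorescence over baseline after thallium stimulus; more negative B-score means stronger Kir2.1 block with less thallium influx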
Target sequence (P35561 whole entry, looked up): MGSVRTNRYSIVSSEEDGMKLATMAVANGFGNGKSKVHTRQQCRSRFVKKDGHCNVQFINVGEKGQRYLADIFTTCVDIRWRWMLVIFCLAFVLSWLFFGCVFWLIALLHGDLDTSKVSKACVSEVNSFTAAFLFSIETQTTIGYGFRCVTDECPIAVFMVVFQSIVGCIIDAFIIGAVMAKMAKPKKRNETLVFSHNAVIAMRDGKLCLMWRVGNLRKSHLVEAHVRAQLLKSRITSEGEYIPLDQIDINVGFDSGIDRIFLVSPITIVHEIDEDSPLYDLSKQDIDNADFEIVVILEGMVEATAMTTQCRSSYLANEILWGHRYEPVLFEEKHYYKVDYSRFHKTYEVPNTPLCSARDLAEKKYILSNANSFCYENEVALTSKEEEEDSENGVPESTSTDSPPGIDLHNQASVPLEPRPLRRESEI
TRPC6 activator – mouse TRPC6 channel activation. HEK293-TRPC6 membrane potential dye fluorescence; stronger effect = higher value. B-score at 10 µM. hit rate 0.13% among 310,000;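 active means B-score of the integrated fluorescence ratio above library mean plus 3 SD, and starting fluorescence ratio within library mean plus 5 SD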;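 further: higher score means more depolarization so channel activation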
TRPC6 inhibitor – blocks the mouse TRPC6 cation channel. HEK293-TRPC6, membrane potential dye, ACh-evoked depolarization; stronger effect = lower value. AID 2553. Q61143. hit rate 1.1% among 310,000. B-score at 10 µM;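 active means B-score under library mean minus 3 SD, initial fluorescence not abnormally high, positive integrated signal ratio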;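 further: B-score derived from integrated fluorescence ratio over the kinetic read; more negative B-score means stronger inhibition of depolarization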
HEK293 MPD ctr – counter-screen for TRPC6 modulators: effect in parental HEK293 cells; shares compounds with TRPC6 inhibitor; membrane potential dye fluorescence; membrane potential signal change, % at 10 µM; hit rate 51% among 2,400; AID 488924;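 active means membrane potential signal moves up or down beyond 5 SD from buffer-only wells, on both duplicate plates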
HEK293 MPD ctr 2 – second check of TRPC6 modulator effects in parental HEK293 cells; shares compounds with TRPC6 inhibitor; membrane potential dye fluorescence; after compound, maximal acetylcholine stimulation; inhibition, % at 10 µM; hit rate 14% among 2,400; AID 488926;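 active means membrane potential signal drops by more than 5 SD from the mean control signal, in both duplicate plates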
TRPC4/MOR mod – selectivity of TRPC6 modulators against mouse TRPC4. shares compounds with TRPC6 inhibitor. HEK293 TRPC4/mu-opioid, membrane potential fluorescence. percent change from control (negative = decrease, positive = increase), % at 10 µM. hit rate 69% among 2,400;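 active means membrane potential signal moved up or down beyond 5 SD of buffer control wells, in both duplicate plates, actives on both sides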
TRPC4/MOR inh 2 – second selectivity test of TRPC6 modulators against mouse TRPC4; AID 488928; shares compounds with TRPC6 inhibitor; hit rate 55% among 2,400; inhibition, % at 10 µM; HEK293 TRPC4/mu-opioid, membrane potential dye fluorescence; stimulated with maximal-effect DAMGO;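 active means drop in membrane potential signal beyond 5 SD of the control wells in both duplicate plates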;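 further: TRPC4 counter screen for TRPC6 hits run under conditions tuned for TRPC6 not TRPC4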
TRPC6 block conf – mouse TRPC6 inhibitor confirmation; shares compounds with TRPC6 inhibitor; HEK293-TRPC6, membrane potential dye, ACh-evoked depolarization; inhibition, % at 10 µM; hit rate 43% among 3,300;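 active means fluorescence ratio falls more than 5 SD below the full-stimulation control mean, in both duplicate runs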;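 further: integrated fluorescence ratio of peak minus minimum over baseline after agonist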
TRPC6 act confirm – confirmation of mouse TRPC6 activators. hit rate 11% among 2,800. activation, % at 10 µM. shares compounds with TRPC6 inhibitor. HEK293-TRPC6 membrane potential dye fluorescence, FDSS;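 active means ratio signal rise beyond 5 SD above unstimulated control wells' mean, seen in both duplicate runs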
Numbers stand for hits. Shown are actives, neighbours in structure and some others; about 3% of the full set was active somewhere.

For COc1ccc(N=c2cc(-c3ccc(OC)cc3)oc3ccccc23)cc1 the results were TRPC4 potent inactive, TRPC4 act inactive, TRPC4 inh inactive, Kir21 block inactive, TRPC6 activator inactive, TRPC6 inhibitor -5.5, HEK293 MPD ctr -109%, HEK293 MPD ctr 2 inactive, TRPC4/MOR mod -26%, TRPC4/MOR inh 2 52%, TRPC6 block conf 38% and TRPC6 act confirm inactive.
Cc1ccc(-c2cn3cccc(C)c3n2)cc1 was read as TRPC4 potent inactive, TRPC4 act inactive, TRPC4 inh inactive, Kir21 block inactive, TRPC6 activator inactive and TRPC6 inhibitor inactive.
`CCNc1ccc2noc3c2c1C(=O)c1ccccc1-3` gave TRPC4 potent inactive, TRPC4 act inactive, TRPC4 inh inactive, Kir21 block inactive, TRPC6 activator inactive, TRPC6 inhibitor -5.8, HEK293 MPD ctr 231%, HEK293 MPD ctr 2 108%, TRPC4/MOR mod -282%, TRPC4/MOR inh 2 144%, TRPC6 block conf 70% and TRPC6 act confirm inactive.
Screening O=C1N/C(=N\S(=O)(=O)Cc2ccccc2)S/C1=C/c1cc([N+](=O)[O-])ccc1O returned TRPC4 potent inactive, TRPC4 act inactive, TRPC4 inh inactive, Kir21 block inactive, TRPC6 activator 12.7, TRPC6 inhibitor inactive, HEK293 MPD ctr 177.0%, HEK293 MPD ctr 2 inactive, TRPC4/MOR mod 33.0%, TRPC4/MOR inh 2 inactive, TRPC6 block conf inactive and TRPC6 act confirm 121.5%.
Screening c1cc(Nc2ncnc3sc4c(c23)CCC4)ccn1 returned TRPC4 potent inactive, TRPC4 act inactive, TRPC4 inh inactive, Kir21 block inactive, TRPC6 activator inactive, TRPC6 inhibitor -5.6, HEK293 MPD ctr -242%, HEK293 MPD ctr 2 67%, TRPC4/MOR mod -39%, TRPC4/MOR inh 2 38%, TRPC6 block conf 55% and TRPC6 act confirm inactive.
O=C(Cn1c(-c2ccccc2)c[n+]2ccsc12)c1ccc(Br)cc1 was read as TRPC4 potent inactive, TRPC4 act 86, TRPC4 inh inactive, Kir21 block inactive, TRPC6 activator inactive, TRPC6 inhibitor -5.6, HEK293 MPD ctr -122%, HEK293 MPD ctr 2 inactive, TRPC4/MOR mod 60%, TRPC4/MOR inh 2 97%, TRPC6 block conf inactive and TRPC6 act confirm inactive.
Screening Cc1ccc(S(=O)(=O)Nc2ccc3c(c2)ncn3C(C)(C)C)cc1 returned TRPC4 potent inactive, TRPC4 act inactive, TRPC4 inh inactive, Kir21 block inactive, TRPC6 activator inactive and TRPC6 inhibitor inactive.
For CCc1cc(=O)oc2c(C)c(OCC(=O)NC3CC(C)(C)NC(C)(C)C3)ccc12 the results were TRPC4 potent inactive, TRPC4 act inactive, TRPC4 inh inactive, Kir21 block inactive, TRPC6 activator inactive, TRPC6 inhibitor -5.72, HEK293 MPD ctr -150.0%, HEK293 MPD ctr 2 inactive, TRPC4/MOR mod -31.0%, TRPC4/MOR inh 2 36.5%, TRPC6 block conf 38.0% and TRPC6 act confirm inactive.
